Measurements from ChEMBL document CHEMBL2046374, “Synthesis and biological evaluation of vinyl ether-containing azole derivatives as inhibitors of Trichophyton rubrum” (2012).
Values after ≈ are worked out from the molar mass of the structure shown.

system: Trichophyton rubrum; test: Antifungal activity against Trichophyton rubrum incubated at 35 degC for 72 hrs by NCCLS based microbroth dilution method; type: functional
Procedure, shortened: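 Broth microdilution in 96-well plates per NCCLS; compounds dissolved in DMSO, serially diluted in growth medium, inoculated, incubated at 35 °C, read at 72 h for T. rubrum. MIC80 taken as first well with ~80% growth reduction versus drug-free well. Fluconazole, itraconazole, voriconazole, omoconazole and amphotericin B as positive controls. Tests run three times; mean of replicates reported.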

First: C/C(=C(/OCCCCOc1ccc(Cl)cc1Cl)c1ccc(F)cc1F)n1cncn1.O=[N+]([O-])O
Second: C/C(=C(/OCCCCOc1ccccc1Cl)c1ccc(F)cc1F)n1cncn1.O=[N+]([O-])O
The MIC80 of the first is 20-fold higher: 2 µg/mL for the first, 0.1 µg/mL for the second.

First: C[C@@H](c1ncncc1F)[C@](O)(Cn1cncn1)c1ccc(F)cc1F [VORICONAZOLE]
Second: OC(Cn1cncn1)(Cn1cncn1)c1ccc(F)cc1F [FLUCONAZOLE]
The MIC80 of the first is 64-fold lower: 0.0625 µg/mL (≈ 0.179 µM) for the first, 4 µg/mL (≈ 13.1 µM) for the second.

Going from `C[C@@H]1[C@H](O)[C@@H](C)/C=C/C=C/C=C/C=C/C=C/C=C/C=C/[C@H](O[C@@H]2O[C@H](C)[C@@H](O)[C@H](N)[C@@H]2O)C[C@@H]2O[C@](O)(C[C@@H](O)C[C@@H](O)[C@H](O)CC[C@@H](O)C[C@@H](O)CC(=O)O[C@H]1C)C[C@H](O)[C@H]2C(=O)O` [AMPHOTERICIN B] to `CCC(C)n1ncn(-c2ccc(N3CCN(c4ccc(OCC5COC(Cn6cncn6)(c6ccc(Cl)cc6Cl)O5)cc4)CC3)cc2)c1=O` (stereo not given) [ITRACONAZOLE], the MIC80 falls from 2 µg/mL (≈ 2.16 µM) to 0.125 µg/mL (≈ 0.177 µM) (16-fold).

Compared with `C/C(=C(/OCCOc1ccc(Cl)cc1)c1ccc(F)cc1F)n1cncn1.O=[N+]([O-])O`, `C/C(=C(/OCCCOc1ccc(Cl)cc1)c1ccc(F)cc1F)n1cncn1.O=[N+]([O-])O` is 1.6-fold lower in MIC80: 0.2 µg/mL for the first, 0.125 µg/mL for the second.

Compared with `C/C(=C(/OCCCCOc1ccc(F)cc1)c1ccc(F)cc1F)n1cncn1.O=[N+]([O-])O`, `C/C(=C(/OCCCOc1ccc(F)cc1)c1ccc(F)cc1F)n1cncn1.O=[N+]([O-])O` is 4-fold higher in MIC80: 0.025 µg/mL for the first, 0.1 µg/mL for the second.

Compared with `C/C(=C(/OCCCCOc1ccc(C)cc1)c1ccc(F)cc1F)n1cncn1.O=[N+]([O-])O`, `C/C(=C(/OCCCOc1ccc(C)cc1)c1ccc(F)cc1F)n1cncn1.O=[N+]([O-])O` is 12-fold higher in MIC80: 0.2 µg/mL for the first, 2.5 µg/mL for the second.

First: C/C(=C(/OCCOc1ccc(Cl)cc1)c1ccc(Cl)cc1Cl)n1ccnc1 [OMOCONAZOLE]
Second: C/C(=C(/OCCCCOc1ccc(Cl)cc1)c1ccc(F)cc1F)n1cncn1.O=[N+]([O-])O
The MIC80 of the first is 1.6-fold higher: 0.1 µg/mL (≈ 0.236 µM) for the first, 0.0625 µg/mL for the second.

First: C/C(=C(/OCCCCOc1ccc(Br)cc1)c1ccc(F)cc1F)n1cncn1.O=[N+]([O-])O
Second: C/C(=C(/OCCCOc1ccc(Br)cc1)c1ccc(F)cc1F)n1cncn1.O=[N+]([O-])O
The MIC80 of the first is 5-fold lower: 0.05 µg/mL for the first, 0.25 µg/mL for the second.

First: C/C(=C(/OCCCCCOc1ccc(Cl)cc1)c1ccc(F)cc1F)n1cncn1.O=[N+]([O-])O
Second: C/C(=C(/OCCCCCCOc1ccc(Cl)cc1)c1ccc(F)cc1F)n1cncn1.O=[N+]([O-])O
The MIC80 of the first is 10-fold lower: 0.25 µg/mL for the first, 2.5 µg/mL for the second.

Going from `C/C(=C(/OCCCCOc1cccc(Cl)c1)c1ccc(F)cc1F)n1cncn1.O=[N+]([O-])O` to `C/C(=C(/OCCCCOc1c(Cl)cc(Cl)cc1Cl)c1ccc(F)cc1F)n1cncn1.O=[N+]([O-])O`, the MIC80 rises from 0.025 µg/mL to > 20 µg/mL.
